Assays:
Hepatitis B virus [1] = experiment: Selectivity ratio of CC50 for human HepG2(2.2.15) cells to IC50 for Hepatitis B virus infected in human HepG2(2.2.15) cells assessed as inhibition of viral replication; format: cell-based; conditions: read-out: Ratio CC50/IC50
Outline: (§1)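 The selectivity index was calculated as CC50/IC50. CC50 is MTT cytotoxicity in HepG2 2.2.15 cells. No index was given where a value could not be obtained.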

Hepatitis B virus [2] = experiment: Selectivity ratio of CC50 for human HepG2(2.2.15) cells to IC50 for Hepatitis B virus infected in human HepG2.2.15 cells assessed as suppression of HBsAg secretion; format: cell-based; conditions: read-out: Ratio CC50/IC50; outline: as §1
[3] = Cytotoxicity against human HepG2(2.2.15) cells by MTT assay; format: cell-based; conditions: HepG2(2.2.15) cells
Outline: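 HepG2 2.2.15 cells were exposed to compounds and viability was read by a modified MTT method. CC50 is the concentration giving 50% cytotoxicity. Values are means of at least two experiments.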

Hepatitis B virus [4] = experiment: Antiviral activity against Hepatitis B virus infected in human HepG2(2.2.15) cells assessed as inhibition of viral DNA replication by RT-PCR analysis; format: functional, organism-based
Hepatitis B virus [5] = experiment: Antiviral activity against Hepatitis B virus infected in human HepG2(2.2.15) cells assessed as suppression of HBsAg secretion by ELISA; format: functional, organism-based
Hepatitis B virus [6] = experiment: Antiviral activity against Hepatitis B virus infected in human HepG2(2.2.15) cells assessed as suppression of HbeAg secretion by ELISA; format: functional, organism-based
Hepatitis B virus [7] = experiment: Selectivity ratio of CC50 for human HepG2(2.2.15) cells to IC50 for Hepatitis B virus infected in human HepG2(2.2.15) cells assessed as suppression of HBeAg secretion; format: cell-based; conditions: read-out: Ratio CC50/IC50; outline: as §1

| Structure (SMILES) | selectivity ratio (Hepatitis B virus [1]) | selectivity ratio (Hepatitis B virus [2]) | CC50 [3] [µM] | IC50 (Hepatitis B virus [4]) [µM] | IC50 (Hepatitis B virus [5]) [µM] | IC50 (Hepatitis B virus [6]) [µM] | selectivity ratio (Hepatitis B virus [7]) |
| --- | --- | --- | --- | --- | --- | --- | --- |
| COCC(=O)O[C@H]1CC[C@@]2(C)C(=CC[C@]3(O)[C@@H]2C[C@@H](OC(=O)/C=C(\C)C(C)C)[C@@]2(C)[C@]3(O)CC[C@@]2(OC(=O)COC)C(C)=O)C1 | > 4.9 | > 4.2 | > 1400 | 288 | 331 | > 1400 | – |
| CC(=O)[C@]1(O)CC[C@@]2(O)[C@]1(C)[C@H](OC(=O)/C=C(\C)C(C)C)C[C@@H]1[C@@]3(C)CC[C@H](OC(=O)c4ccnn4C)CC3=CC[C@]12O | 3.6 | – | 10.1 | 2.82 | 14.5 | > 721 | – |
| CC(=O)[C@]1(OC(=O)CCN2C(=O)c3ccccc3C2=O)CC[C@@]2(O)[C@]1(C)[C@H](OC(=O)/C=C(\C)C(C)C)C[C@@H]1[C@@]3(C)CC[C@H](OC(=O)CCN4C(=O)c5ccccc5C4=O)CC3=CC[C@]12O | – | – | > 809 | > 202 | > 809 | > 809 | – |
| CC(=O)[C@]1(O)CC[C@@]2(O)[C@]1(C)[C@H](OC(=O)/C=C(\C)C(C)C)C[C@@H]1[C@@]3(C)CC[C@H](OC(=O)COCC(=O)O)CC3=CC[C@]12O | 1.7 | – | 274 | 164 | 524 | 115 | 2.4 |
| COc1cc(C(=O)O[C@H]2CC[C@@]3(C)C(=CC[C@]4(O)[C@@H]3C[C@@H](OC(=O)/C=C(\C)C(C)C)[C@@]3(C)[C@]4(O)CC[C@@]3(O)C(C)=O)C2)on1 | 7.8 | – | 133 | 17 | 201 | > 1180 | – |
| COCC(=O)O[C@H]1CC[C@@]2(C)C(=CC[C@]3(O)[C@@H]2C[C@@H](OC(=O)/C=C(\C)C(C)C)[C@@]2(C)[C@]3(O)CC[C@@]2(O)C(C)=O)C1 | – | 1.4 | 102 | 104 | 70.4 | > 836 | – |
| CC(=O)[C@]1(O)CC[C@@]2(O)[C@]1(C)[C@H](OC(=O)/C=C(\C)C(C)C)C[C@@H]1[C@@]3(C)CC[C@H](OC(=O)CC#N)CC3=CC[C@]12O | 10.5 | 1.2 | 122 | 7.32 | 100 | > 161 | – |
| CC(=O)[C@]1(O)CC[C@@]2(O)[C@]1(C)[C@H](OC(=O)/C=C(\C)C(C)C)C[C@@H]1[C@@]3(C)CCC(=O)CC3=CC(=O)[C@]12O | 1.4 | – | 155 | 113 | 205 | > 1630 | – |
| CC(=O)[C@]1(O)CC[C@]23OC(C)(C)O[C@]24CC=C2C[C@@H](O)CC[C@]2(C)[C@H]4C[C@@H](OC(=O)/C=C(\C)C(C)C)[C@@]31C | 2.3 | 3 | 512 | 218 | 168 | > 1720 | – |
| CC(=O)[C@]1(O)CC[C@@]2(O)[C@]1(C)[C@H](OC(=O)/C=C(\C)C(C)C)C[C@@H]1[C@@]3(C)CC[C@H](OC(=O)CCCC(=O)O)CC3=CC[C@]12O | 1.1 | – | 310 | 289 | > 385 | > 385 | – |
| CC(=O)[C@]1(OC(=O)/C=C/c2ccccc2Cl)CC[C@@]2(O)[C@]1(C)[C@H](OC(=O)/C=C(\C)C(C)C)C[C@@H]1[C@@]3(C)CC[C@H](OC(=O)/C=C/c4ccccc4Cl)CC3=CC[C@]12O | – | 1.6 | > 538 | > 148 | 599 | > 257 | – |
| CC(=O)[C@]1(O)CC[C@@]2(O)[C@]1(C)[C@H](OC(=O)/C=C(\C)C(C)C)C[C@@H]1[C@@]3(C)CC[C@H](OP(=O)(Oc4ccccc4)Oc4ccccc4)CC3=CC[C@]12O | – | – | > 1940 | > 485 | > 1940 | > 1940 | – |
| CC(=O)[C@]1(O)CC[C@@]2(O)[C@]1(C)[C@H](OC(=O)/C=C(\C)C(C)C)C[C@@H]1[C@@]3(C)CC[C@H](O)C[C@@]34O[C@H]4C[C@]12O | 1.2 | 1.2 | 226 | 184 | 189 | 1140 | – |
| C/C(=C\C(=O)O[C@@H]1C[C@@H]2[C@@]3(C)CC[C@H](O)CC3=CC[C@@]2(O)[C@@]2(O)CC[C@@](O)(C(C)O)[C@@]12C)C(C)C (stereo partly drawn) | 1.3 | – | 217 | 172 | 307 | > 1050 | – |
| CC(=O)[C@]1(OC(=O)CCC(=O)O)CC[C@@]2(O)[C@]1(C)[C@H](OC(=O)/C=C(\C)C(C)C)C[C@@H]1[C@@]3(C)CC[C@H](OC(=O)CCC(=O)O)CC3=CC[C@]12O | – | – | 483 | > 241 | 653 | > 966 | – |
| CC(=O)[C@]1(O)CC[C@@]2(O)[C@]1(C)[C@H](OC(=O)/C=C(\C)C(C)C)C[C@@H]1[C@@]3(C)CC[C@H](OC(=O)c4cnccn4)CC3=CC[C@]12O | 1.3 | – | 61.3 | 47.9 | 95.5 | < 50.3 | > 1.2 |
| CC(=O)[C@]1(OC(=O)/C=C/c2cc(F)cc(F)c2)CC[C@@]2(O)[C@]1(C)[C@H](OC(=O)/C=C(\C)C(C)C)C[C@@H]1[C@@]3(C)CC[C@H](OC(=O)/C=C/c4cc(F)cc(F)c4)CC3=CC[C@]12O | > 8.7 | – | > 1580 | 183 | > 1580 | > 1580 | – |
| CC(=O)[C@]1(OC(=O)CCCC(=O)O)CC[C@@]2(O)[C@]1(C)[C@H](OC(=O)/C=C(\C)C(C)C)C[C@@H]1[C@@]3(C)CC[C@H](OC(=O)CCCC(=O)O)CC3=CC[C@]12O | – | – | > 268 | > 268 | > 268 | > 268 | – |
| CCOCC(=O)O[C@H]1CC[C@@]2(C)C(=CC[C@]3(O)[C@@H]2C[C@@H](OC(=O)/C=C(\C)C(C)C)[C@@]2(C)[C@]3(O)CC[C@@]2(O)C(C)=O)C1 | 8.4 | 1.7 | 116 | 13.8 | 68.2 | > 153 | – |
| CC(=O)N1CCC[C@H]1C(=O)O[C@H]1CC[C@@]2(C)C(=CC[C@]3(O)[C@@H]2C[C@@H](OC(=O)/C=C(\C)C(C)C)[C@@]2(C)[C@]3(O)CC[C@@]2(O)C(C)=O)C1 | 1.6 | 1.5 | 106 | 65.7 | 70.7 | > 638 | – |
| COC(=O)COCC(=O)O[C@H]1CC[C@@]2(C)C(=CC[C@]3(O)[C@@H]2C[C@@H](OC(=O)/C=C(\C)C(C)C)[C@@]2(C)[C@]3(O)CC[C@@]2(O)C(C)=O)C1 | – | – | 25.3 | > 105 | 51.6 | 78.6 | – |
| COP(=O)(OC)O[C@H]1CC[C@@]2(C)C(=CC[C@]3(O)[C@@H]2C[C@@H](OC(=O)/C=C(\C)C(C)C)[C@@]2(C)[C@]3(O)CC[C@@]2(O)C(C)=O)C1 | 5.3 | – | 560 | 105 | > 1750 | > 1750 | – |
| CC(=O)[C@]1(O)CC[C@@]2(O)[C@]1(C)[C@H](OC(=O)/C=C(\C)C(C)C)C[C@@H]1[C@@]3(C)CC[C@H](OC(=O)c4ccc(F)nc4)CC3=CC[C@]12O | 2.9 | – | 14.3 | 4.97 | 15.6 | > 687 | – |
| CC(=O)[C@]1(O)CC[C@@]2(O)[C@]1(C)[C@H](OC(=O)/C=C(\C)C(C)C)C[C@@H]1[C@@]3(C)CC[C@H](OC(=O)CO)CC3=CC[C@]12O | – | – | 136 | 219 | 192 | 147 | – |
| CC(=O)[C@]1(O)CC[C@@]2(O)[C@]1(C)[C@H](OC(=O)/C=C(\C)C(C)C)C[C@@H]1[C@@]3(C)CC[C@H](OC(=O)Cc4ccncc4)CC3=CC[C@]12O | – | – | 39.9 | > 414 | 19.7 | > 32.8 | – |
| CC(=O)[C@]1(O)CC[C@@]2(O)[C@]1(C)[C@H](OC(=O)/C=C(\C)C(C)C)C[C@@H]1[C@@]3(C)CC[C@H](OC(=O)CN(C)C)CC3=CC[C@]12O | 3.6 | – | 50.5 | 13.8 | 87.2 | > 749 | – |
| CC(=O)[C@]1(O)CC[C@@]2(O)[C@]1(C)[C@H](OC(=O)/C=C(\C)C(C)C)C[C@@H]1[C@@]3(C)CC[C@H](OC(=O)c4cccnc4)CC3=CC[C@]12O | 12.4 | 2.4 | 50.4 | 4.05 | 20.8 | > 1040 | – |
| CC(=O)[C@]1(O)CC[C@@]2(O)[C@]1(C)[C@H](OC(=O)/C=C(\C)C(C)C)C[C@@H]1[C@@]3(C)CC[C@H](OC(=O)c4ccc(Br)cn4)CC3=CC[C@]12O | 3.9 | – | 48.4 | 12.5 | 76.5 | > 626 | – |
| CC(=O)N1CCC(C(=O)O[C@H]2CC[C@@]3(C)C(=CC[C@]4(O)[C@@H]3C[C@@H](OC(=O)/C=C(\C)C(C)C)[C@@]3(C)[C@]4(O)CC[C@@]3(O)C(C)=O)C2)CC1 | 1.1 | – | 62.1 | 54.8 | 93.2 | < 62.1 | > 1 |
